Consider one compound from ChEMBL document CHEMBL5331142, “Novel 1,4-Dihydropyridines as Specific Binders and Activators of SIRT3 Impair Cell Viability and Clonogenicity and Downregulate Hypoxia-Induced Targets in Cancer Cells” (J Med Chem, 2023).

Series [1] has as its target T1, NAD-dependent protein deacetylase sirtuin-3, mitochondrial (Homo sapiens, UniProt Q9NTG7).
T1 sequence (Q9NTG7 whole entry): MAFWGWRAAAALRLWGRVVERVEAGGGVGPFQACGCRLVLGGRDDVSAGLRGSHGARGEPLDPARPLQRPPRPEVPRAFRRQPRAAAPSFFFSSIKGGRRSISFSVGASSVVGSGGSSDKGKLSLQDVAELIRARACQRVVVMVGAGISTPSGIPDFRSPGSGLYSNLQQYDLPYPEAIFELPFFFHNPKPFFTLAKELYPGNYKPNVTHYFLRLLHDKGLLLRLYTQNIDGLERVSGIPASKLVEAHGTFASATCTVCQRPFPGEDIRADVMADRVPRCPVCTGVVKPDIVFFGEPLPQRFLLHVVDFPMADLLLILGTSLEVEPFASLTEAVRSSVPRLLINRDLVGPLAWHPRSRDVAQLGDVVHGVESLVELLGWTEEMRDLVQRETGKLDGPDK
Kind of series: Binding affinity to N-terminal his-tagged human SIRT3 (114 to 380 residues) assessed as dissociation constant by SPR analysis. In short, it runs like this: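 SPR with SIRT3 amine-coupled to the chip (sodium acetate pH 4.0; 1500–4000 RU). Analytes diluted to 200 μM in HBSP (20 mM Hepes, 150 mM NaCl, 0.005% P20; 2% DMSO), injected at 5, 10, 20, 40, 80 μM at 30 μL/min. Dissociation after 180 s. Reference chip lacked ligand. Apparent KD by Scatchard analysis. Run twice.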
A general note: SPR reads the build-up and loss of mass on a sensor chip optically.

Series [2] concerns the target T2, NAD-dependent protein deacetylase sirtuin-3, mitochondrial (Homo sapiens) (UniProt Q9NTG7).
T2 sequence (whole entry): T1 sequence (Q9NTG7 whole entry)
Kind of series: Activation of human SIRT3 overexpressing in human MDA-MB-231 cells assessed as increase in acK68-MnSOD deacetylation level at 50 uM incubated for 4 hrs by Western blot analysis assay. The series is classed as cell-based. Conditions: filed as activator. In short, it runs like this:
(§1)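 CAL-62 or MDA-MB-231 cells treated 4 h at 50 μM. Lysed in Tris/NaCl/EDTA/Triton buffer with protease and phosphatase inhibitors. 15 or 50 μg protein resolved by SDS-PAGE, immunoblotted for acK68- or acK122-MnSOD and total MnSOD, ECL detection. Densitometric acetyl/total ratio. SIRT3 inhibitor 3-TYP (1 μM) used as control.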
In general terms: In western blotting, separated proteins are transferred to a membrane and probed.

The target of series [3] is T2, NAD-dependent protein deacetylase sirtuin-3, mitochondrial (Homo sapiens). Kind of series: Activation of human SIRT3 overexpressing in human MDA-MB-231 cells assessed as increase in acK122-MnSOD deacetylation level at 50 uM incubated for 4 hrs by Western blot analysis assay. The series is classed as cell-based. Conditions: filed as activator. In short, it runs like this: as §1

The target is the same in series [4]. Kind of series: Activation of human SIRT3 overexpressing in human CAL-62 cells assessed as increase in acK68-MnSOD deacetylation level at 50 uM incubated for 4 hrs by Western blot analysis assay. The class given is cell-based. The settings on record: filed as activator. The gist of the method: as §1
Series [5] has the same target. Kind of series: Activation of human SIRT3 overexpressing in human CAL-62 cells assessed as increase in acK122-MnSOD deacetylation level at 50 uM incubated for 4 hrs by Western blot analysis assay. The class given is cell-based. Conditions: filed as activator. In short, it runs like this: as §1
For series [6] the target is unchanged. Kind of series: Activation of human SIRT3 overexpressing in human MDA-MB-231 cells assessed as increase in acK122-MnSOD deacetylation level at 10 uM incubated for 4 hrs by Western blot analysis assay. Conditions: filed as activator. The class given is cell-based. The gist of the method:
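MDA-MB-231 cells treated 4 h at 10 μM, lysed, and immunoblotted for acK122-MnSOD and total MnSOD. Densitometric ratio.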

Series [7] has as its system CAL-62. Kind of series: Inhibition of clonogenicity in human CAL-62 cells at 50 uM incubated for 24 to 48 hrs under normoxia condition by crystal violet staining based assay. The settings on record: time 24-48 hrs. The series is classed as functional. The gist of the method: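 CAL-62 cells at 80–90% confluence treated with 50 μM compound for 24 or 48 h, in normoxia or with 200 μM CoCl2 (hypoxia). 500 cells replated per 100 mm dish and grown about 7 days. Colonies fixed in 4% formaldehyde, stained with 0.5% crystal violet, and counted.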

Series [8] has as its system CAL-62. Kind of series: Inhibition of clonogenicity in human CAL-62 cells incubated for 48 hrs under hypoxia condition by crystal violet staining based assay. The series is classed as functional, cell-based. Conditions: CAL-62, 48 h. The gist of the method: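 Dose range 1–50 μM for 48 h under CoCl2 (200 μM) hypoxia. 500 surviving cells replated and grown about 7 days (CAL-62) or 10 days (MDA-MB-231). Crystal violet colony counts used to derive IC50/EC50. Three independent experiments.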

The next series relates to HaCaT. Kind of series: Cytotoxicity against human HaCaT cells assessed as reduction in cell viability at 10 to 25 uM incubated for 48 hrs by trypan blue exclusion assay. The class given is toxicity, cell-based. Conditions: dose 10-25 µM. The gist of the method:
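HaCaT keratinocytes in DMEM with 10% FBS, treated at 5, 10 and 25 μM for 24 and 48 h. Viability and death scored by trypan blue hemocytometer counting. Three independent experiments.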

Series [9] has as its system CAL-62. Kind of series: Downregulation of HIF1alpha expression in human CAL-62 cells at 50 uM incubated for 48 hrs under hypoxia condition by Western blot analysis. The series is classed as functional, cell-based. The gist of the method:
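CAL-62 or MDA-MB-231 cells made hypoxic with 200 μM CoCl2 for 24 h, then treated with 50 μM compound for 48 h with CoCl2 retained. Lysates (15 or 50 μg protein) immunoblotted for HIF-1α, EPAS-1 or CA-IX with ACTB, ECL detection. 3-TYP (1 μM) as control.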

Active and inactive are the calls of the source. No cut-off for these calls is given here.

Regarding `CCOC(=O)C1=CN(C(=O)c2cc(OC)cc(OC)c2)C=C(C(=O)OCC)C1c1ccccc1`, in [1], the dissociation constant Kd – broadly, the free concentration of one partner at which half of the binding sites on the other are occupied at equilibrium, for simple one-to-one binding – was 79 µM. Further, the result (in series [2]; in series [3]; in [4]; in [5]; in series [6]; in the series with CAL-62 [9]) was Active. Also, testing at 50 µM with CAL-62 [7] gave an inhibition of 68%. Also, in the series on CAL-62 [8], the 50% inhibitory concentration (IC50) – broadly, the concentration that inhibits the measured activity by half – came out at 5.43 µM. Also, the Activity entry in the series with HaCaT was “Non-Toxic”.
